According to ChEMBL document CHEMBL4680104, “Structure-Based Optimization of Small-Molecule Inhibitors for the β-Catenin/B-Cell Lymphoma 9 Protein-Protein Interaction” (J Med Chem, 2018):
pIC50, pKi: −log10 of the molar value. Calls of active or inactive are those of the source. The rule behind the calls is not given here.

Key:
[1] = target: T1, beta-catenin-B-cell lymphoma 9 protein complex (Homo sapiens, UniProt P35222); experiment: Inhibition of protein interaction between beta-catenin (unknown origin)/BCL9 in HEK293 cells transfected with beta-catenin assessed as reduction in Wnt/beta-catenin transactivation incubated for 24 hrs by Wnt-responsive TOP-Flash luciferase reporter assay; type: cell-based
T1 sequence (P35222 whole entry): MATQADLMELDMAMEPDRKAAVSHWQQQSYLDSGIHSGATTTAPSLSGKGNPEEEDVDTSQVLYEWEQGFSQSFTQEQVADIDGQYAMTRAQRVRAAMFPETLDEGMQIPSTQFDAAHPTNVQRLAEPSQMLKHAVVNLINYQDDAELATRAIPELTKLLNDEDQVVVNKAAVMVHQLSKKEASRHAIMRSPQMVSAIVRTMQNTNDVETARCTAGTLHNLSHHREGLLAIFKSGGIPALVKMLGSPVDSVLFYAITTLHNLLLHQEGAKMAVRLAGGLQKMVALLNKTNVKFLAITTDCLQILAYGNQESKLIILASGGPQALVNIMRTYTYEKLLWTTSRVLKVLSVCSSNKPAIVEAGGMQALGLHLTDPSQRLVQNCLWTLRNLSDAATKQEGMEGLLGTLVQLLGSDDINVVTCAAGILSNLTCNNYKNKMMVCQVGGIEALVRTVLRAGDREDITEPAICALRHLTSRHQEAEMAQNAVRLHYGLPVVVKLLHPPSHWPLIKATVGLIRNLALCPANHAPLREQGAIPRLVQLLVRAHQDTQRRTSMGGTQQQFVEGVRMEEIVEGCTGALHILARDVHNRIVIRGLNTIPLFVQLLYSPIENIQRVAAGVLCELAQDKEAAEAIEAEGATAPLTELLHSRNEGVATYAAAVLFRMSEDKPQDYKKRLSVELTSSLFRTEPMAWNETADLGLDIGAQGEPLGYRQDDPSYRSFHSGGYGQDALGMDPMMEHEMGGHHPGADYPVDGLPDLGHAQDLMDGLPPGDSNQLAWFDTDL
T1 sequence (O00512 whole entry): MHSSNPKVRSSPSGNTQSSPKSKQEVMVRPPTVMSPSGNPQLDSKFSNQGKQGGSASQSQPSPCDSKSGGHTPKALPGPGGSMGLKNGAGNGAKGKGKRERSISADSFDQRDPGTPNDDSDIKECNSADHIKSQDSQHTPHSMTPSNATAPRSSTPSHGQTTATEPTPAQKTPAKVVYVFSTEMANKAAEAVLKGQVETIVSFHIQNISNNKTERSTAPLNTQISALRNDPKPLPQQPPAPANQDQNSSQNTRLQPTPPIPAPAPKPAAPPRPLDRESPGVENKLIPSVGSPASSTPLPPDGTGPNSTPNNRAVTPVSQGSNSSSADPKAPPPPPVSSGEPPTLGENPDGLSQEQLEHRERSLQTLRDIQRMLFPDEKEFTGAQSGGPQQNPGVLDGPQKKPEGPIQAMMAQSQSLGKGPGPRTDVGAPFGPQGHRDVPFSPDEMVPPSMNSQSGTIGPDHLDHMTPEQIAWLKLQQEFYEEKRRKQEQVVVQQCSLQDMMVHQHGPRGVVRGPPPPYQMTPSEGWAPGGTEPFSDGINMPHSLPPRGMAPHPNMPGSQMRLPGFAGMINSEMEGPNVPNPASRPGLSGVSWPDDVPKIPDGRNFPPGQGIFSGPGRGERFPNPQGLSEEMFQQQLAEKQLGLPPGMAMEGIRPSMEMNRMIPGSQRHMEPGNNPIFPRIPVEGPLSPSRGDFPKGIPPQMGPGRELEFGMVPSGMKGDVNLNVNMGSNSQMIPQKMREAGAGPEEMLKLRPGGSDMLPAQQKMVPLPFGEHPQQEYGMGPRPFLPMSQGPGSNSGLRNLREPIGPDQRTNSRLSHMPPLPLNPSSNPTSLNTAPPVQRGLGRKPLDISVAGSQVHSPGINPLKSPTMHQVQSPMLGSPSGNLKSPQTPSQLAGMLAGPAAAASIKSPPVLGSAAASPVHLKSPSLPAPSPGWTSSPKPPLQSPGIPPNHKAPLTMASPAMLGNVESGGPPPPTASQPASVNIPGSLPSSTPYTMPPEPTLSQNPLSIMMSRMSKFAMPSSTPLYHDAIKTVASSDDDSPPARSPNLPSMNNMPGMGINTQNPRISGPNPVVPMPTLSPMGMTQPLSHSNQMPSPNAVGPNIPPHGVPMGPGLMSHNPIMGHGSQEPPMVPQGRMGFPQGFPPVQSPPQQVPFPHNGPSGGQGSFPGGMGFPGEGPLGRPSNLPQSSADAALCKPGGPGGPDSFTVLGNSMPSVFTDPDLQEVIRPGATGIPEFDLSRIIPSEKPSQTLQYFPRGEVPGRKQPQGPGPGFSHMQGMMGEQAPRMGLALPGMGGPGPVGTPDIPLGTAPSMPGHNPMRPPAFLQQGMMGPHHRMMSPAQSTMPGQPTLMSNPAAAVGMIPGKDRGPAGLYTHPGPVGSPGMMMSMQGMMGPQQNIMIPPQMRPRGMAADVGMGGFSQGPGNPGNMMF
Summary of the method: (§1)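 HEK293 cells were cotransfected using FuGENE6 with 45 ng TOPFlash or FOPFlash reporter, 135 ng pcDNA3.1-β-catenin and 20 ng pCMV-RL normalization reporter. After 24 h in DMEM with 10% FBS at 37 °C, inhibitors or DMSO were added for 24 h. Reporter activity was read with a dual luciferase system, normalized, and compared with DMSO-treated cells. Triplicate.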

[2] = Inhibition of protein interaction between C-terminal 6x-histidine tagged full-length beta-catenin (1 to 781 residues) (unknown origin)/N-terminal biotinylated human E-cadherin (824 to 877 residues) incubated for 1 hr by Alpha-screen competitive inhibition assay
Summary of the method: (§2)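 Full-length β-catenin (residues 1–781) with a C-terminal His6 tag was expressed in E. coli BL21(DE3) after IPTG induction at 20 °C. It was purified by Ni-NTA, anion-exchange and size-exclusion chromatography. For the assay, 40 nM β-catenin was preincubated for 30 min at 4 °C with 5 nM biotinylated BCL9 or 10 nM biotinylated E-cadherin. Inhibitor was then added for 1 h at 4 °C, followed by 10 μg/mL donor and acceptor beads for 1 h at 4 °C. IC50 was obtained by nonlinear fit and converted to Ki by the Nikolovska-Coleska method. Triplicate, mean ± SD.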

[3] = target: T2, beta-catenin-B-cell lymphoma 9 protein complex (Homo sapiens) (UniProt P35222+O00512); experiment: Inhibition of protein interaction between beta-catenin (unknown origin)/BCL9 in human HEK293 cells transfected with beta-catenin assessed as reduction in Wnt/beta-catenin transactivation incubated for 24 hrs by Wnt-responsive FOP-Flash luciferase reporter assay
SW480 [4] = experiment: Cytotoxic activity in human SW480 cells at 800 uM incubated for 4 hrs by LDH release assay; type: cell-based; conditions: sw480, 4 h
Summary of the method: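 SW480 cells were seeded at 2 × 10^4 cells/well and kept overnight at 37 °C. They were then exposed to a range of inhibitor concentrations for 4 h. LDH in the culture supernatant was measured with a diagnostic kit by absorbance at 490 nm. Percent cytotoxicity was calculated from experimental release against maximum release, with background subtracted. Run in triplicate.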

HCT-116 = experiment: Cytotoxicity in human HCT-116 cells assessed as reduction in cell viability incubated for 72 hrs by MTS assay; type: functional, cell-based; conditions: HCT-116, 72 h
Summary of the method: (§3)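 Cells seeded at 5 × 10^3 cells/well, kept overnight at 37 °C, then exposed to inhibitors at various concentrations for 72 h. Viability read with a freshly mixed PMS (0.92 mg/mL) : MTS (2 mg/mL) reagent at 1:19, incubated 3 h at 37 °C, A490 measured. […] Triplicate; mean ± SD.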

SW480 [5] = experiment: Cytotoxicity in human SW480 cells assessed as reduction in cell viability incubated for 72 hrs by MTS assay; type: functional, cell-based; conditions: SW480, 72 h; summary of the method: as §3
[6] = target: T2, beta-catenin-B-cell lymphoma 9 protein complex (Homo sapiens); experiment: Inhibition of protein interaction between beta-catenin (unknown origin)/BCL9 in HEK293 cells transfected with beta-catenin assessed as reduction in Wnt/beta-catenin transactivation incubated for 24 hrs by Wnt-responsive FOP-Flash luciferase reporter assay; type: cell-based; summary of the method: as §1
[7] = target: T1, beta-catenin-B-cell lymphoma 9 protein complex; experiment: Inhibition of protein interaction between beta-catenin (unknown origin)/BCL9 in human SW480 cells transfected with beta-catenin assessed as reduction in Wnt/beta-catenin transactivation incubated for 24 hrs by Wnt-responsive TOP-Flash luciferase reporter assay; type: cell-based
A549 = experiment: Cytotoxicity in human A549 cells assessed as reduction in cell viability incubated for 72 hrs by MTS assay; type: functional, cell-based; conditions: A549, 72 h; summary of the method: as §3
[8] = target: T1, beta-catenin-B-cell lymphoma 9 protein complex; experiment: Inhibition of protein interaction between C-terminal 6x-histidine tagged full-length beta-catenin (1 to 781 residues) (unknown origin)/N-terminal biotinylated human BCL9 ( 350 to 375 residues) incubated for 1 hr by Alpha-screen competitive inhibition assay; type: protein-complex assay; summary of the method: as §2
[9] = Inhibition of protein interaction between beta-catenin K181A mutant (unknown origin)/N-terminal biotinylated human BCL9 ( 350 to 375 residues) incubated for 1 hr by Alpha-screen competitive inhibition assay
[10] = Inhibition of protein interaction between beta-catenin D145A/E155A mutant (unknown origin)/N-terminal biotinylated human BCL9 ( 350 to 375 residues) incubated for 1 hr by Alpha-screen competitive inhibition assay
MDA-MB-231 = experiment: Cytotoxicity in human MDA-MB-231 cells assessed as reduction in cell viability incubated for 72 hrs by MTS assay; type: functional, cell-based; conditions: MDA-MB-231, 72 h
Summary of the method: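 Triple-negative breast cancer line seeded at 5 × 10^3 cells/well, held overnight at 37 °C, then exposed to inhibitor over a concentration range for 72 h. Viability read out with a fresh 1:19 mix of PMS (0.92 mg/mL) and MTS (2 mg/mL), incubated 3 h at 37 °C, A490 measured.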

[11] = Inhibition of protein interaction between beta-catenin D145A mutant (unknown origin)/N-terminal biotinylated human BCL9 ( 350 to 375 residues) incubated for 1 hr by Alpha-screen competitive inhibition assay
[12] = Effect on HPRT mRNA expression in human SW480 cells at 10 uM incubated for 24 hrs by qPCR analysis relative to control; type: ADME, cell-based; conditions: read-out: FC
Summary of the method: (§4)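 SW480 cells at 1 × 10^6/mL were treated with inhibitor for 24 h. Total RNA was extracted with TRIzol and cDNA made by first-strand synthesis. SYBR green qPCR used human HPRT primers, with CT values normalised to GAPDH as internal reference. Performed in triplicate.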

[13] = Effect on HPRT mRNA expression in human SW480 cells at 5 uM incubated for 24 hrs by qPCR analysis relative to control; type: ADME, cell-based; conditions: read-out: FC; summary of the method: as §4
[14] = Effect on HPRT mRNA expression in human SW480 cells at 20 uM incubated for 24 hrs by qPCR analysis relative to control; type: ADME, cell-based; conditions: read-out: FC; summary of the method: as §4

SMILES	pIC50 [1]	pKi [2]	inhibition [3]	Activity (SW480 [4])	pIC50 (HCT-116)	pIC50 (SW480 [5])	inhibition [6]	pIC50 [7]	pIC50 (A549)	pKi [8]	pKi [9]	pKi [10]	pIC50 (MDA-MB-231)	pKi [11]	fold induction at 10 µM [12]	fold induction at 5 µM [13]	fold induction at 20 µM [14]
Cl.Cl.O=C(Nc1ccc(O[C@@H]2CCNC2)c(-c2cccc(-c3nn[nH]n3)c2)c1)c1ccc(O[C@H]2CCNC2)c(-c2ccc3ccsc3c2)c1	4.30	< 3.04	inactive	Non-Toxic	3.62	3.82	inactive	4.37	3.37								
Cl.Cl.O=C(O)c1ccc(-c2cc(NC(=O)c3ccc(O[C@H]4CCNC4)c(-c4ccc(F)c(F)c4)c3)ccc2O[C@H]2CCNC2)cc1				Non-Toxic	< 3.40	< 3.40		3.41		5.43							
Cl.Cl.NS(=O)(=O)c1ccc(-c2cc(NC(=O)c3ccc(O[C@H]4CCNC4)c(-c4ccc(F)c(F)c4)c3)ccc2O[C@H]2CCNC2)cc1	< 3.70			Non-Toxic		3.66		< 3.70		5.25							
Cl.Cl.O=C(Nc1ccc(O[C@H]2CCNC2)c(-c2cccc(-c3nn[nH]n3)c2)c1)c1ccc(O[C@H]2CCNC2)c(-c2ccc(F)c(F)c2)c1				Non-Toxic	3.72	3.85			3.39	6.00	5.31	4.74	4.04	5.19			
Cl.Cl.O=C(O)c1cccc(-c2cc(NC(=O)c3ccc(O[C@H]4CCNC4)c(-c4ccc(F)c(F)c4)c3)ccc2O[C@H]2CCNC2)c1				Non-Toxic	< 3.40	< 3.40		3.43		5.27							
Cl.Cl.O=C(O)c1ccc(F)c(-c2cc(NC(=O)c3ccc(O[C@H]4CCNC4)c(-c4ccc(F)c(F)c4)c3)ccc2O[C@H]2CCNC2)c1				Non-Toxic	< 3.40	< 3.40		< 3.40		4.92							
Cl.Cl.Fc1ccc(-c2cc(-c3ccc4cc(O[C@H]5CCNC5)c(-c5ccc(F)c(F)c5)cc4n3)ccc2O[C@H]2CCNC2)cc1	4.59		Active	Non-Toxic	5.02	5.44	Active	4.92	4.64				4.82		0.319	0.369	0.0612
CS(=O)(=O)Nc1cccc(-c2cc(NC(=O)c3ccc(O[C@H]4CCNC4)c(-c4ccc(F)c(F)c4)c3)ccc2O[C@H]2CCNC2)c1.Cl.Cl				Non-Toxic		4.02				5.23							
Cl.Cl.NC(=O)c1ccc(-c2cc(NC(=O)c3ccc(O[C@H]4CCNC4)c(-c4ccc(F)c(F)c4)c3)ccc2O[C@H]2CCNC2)cc1				Non-Toxic		3.80				5.33							
